Sampled rows, rich in hits. Any-hit rate of the full collection: about 2.3%.
N-glyco inh = N-linked glycosylation inhibition; D54 ERlucT glycosylation luciferase reporter, 24 h; percent of 100 nM tunicamycin response; reporter increase, % at 12.5 µM; actives 0.23% (n = 360,000);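 active means mean luciferase reporter signal, scaled so untreated is 0 and the glycosylation-blocking control 100, at or above a set limit in every replicate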;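 further: luciferase carries N-glycosylation sites so blocking glycosylation raises the light; 0% = median of neutral control wells and 100% = median of 100 nM tunicamycin wells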
PAX8 inh HTS = lowers PAX8-driven luciferase in RMG-I cells; RMG-I TPO-luciferase reporter, SteadyGlo, 24 h; inhibition, % at 12.6 µM; actives 1.2% (n = 360,000); AID 652154;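 active means mean replicate inhibition at least 60% with every replicate also reaching 60%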;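 further: luciferase light reporting Pax8 driven TPO promoter activity; plate controls were median of neutral control wells for no effect and mitoxantrone controls for full effect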
Arr AP2 block = inhibitors of human beta-arrestin and AP2 interaction; FITC-arrestin peptide / GST-AP2 beads, flow cytometry; AP2 beta2 appendage carries R879A mutation; inhibition, % at 10 µM; actives 0.31% (n = 340,000);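 active means inhibition above a set limit, near 3 SD of compounds lacking own fluorescence, cut at about 54% in these data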;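 further: plate controls were DMSO wells for no effect and 5 µM unlabelled arrestin peptide for full effect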
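System: GST-AP2 R879A bound to glutathione beads, E. coli-expressed. Also added: 50 nM FITC-arrestin peptide. Schedule: compound with beads 12 min RT, then probe 1 h RT. Signal: bead flow cytometry, FITC channel. Read-out basis: percent response.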
Rtt109 Vps75 = inhibitors of Candida albicans Rtt109/Vps75 histone acetyltransferase; inhibition, % at 34.9 µM; actives 0.16% (n = 330,000); AID 540336; Q5AAJ8; purified Rtt109/Vps75, ThioGlo CoA-SH fluorescence, 4 h;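 active means inhibition of at least 50% in every replicate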
Target sequence (Q5AAJ8 whole entry, looked up): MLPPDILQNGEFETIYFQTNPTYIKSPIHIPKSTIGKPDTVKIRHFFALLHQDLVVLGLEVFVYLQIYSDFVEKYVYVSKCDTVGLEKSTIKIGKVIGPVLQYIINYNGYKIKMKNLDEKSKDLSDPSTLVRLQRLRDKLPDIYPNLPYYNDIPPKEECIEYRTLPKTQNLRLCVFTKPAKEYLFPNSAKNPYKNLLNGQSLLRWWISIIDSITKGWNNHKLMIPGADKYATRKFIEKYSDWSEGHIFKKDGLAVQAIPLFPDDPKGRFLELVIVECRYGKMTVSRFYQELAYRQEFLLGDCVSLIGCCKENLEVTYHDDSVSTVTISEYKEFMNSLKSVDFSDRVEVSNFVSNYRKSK
PfHsp90 set2 = inhibits growth of yeast expressing Plasmodium falciparum Hsp90; actives 0.32% (n = 310,000); AID 504621; inhibition, % at 9.4 µM; S. cerevisiae expressing PfHsp90, BacTiter-Glo ATP, 48 h; yeast lacking PDR1 and PDR3 efflux regulators;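 active means every replicate shows inhibition above about 80%, whatever the replicate mean, limit read from the data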;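 further: 0% = DMSO neutral controls and 100% = 20 µM radicicol positive controls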
HIV Env fusion = inhibitors of HIV Env-mediated cell fusion; inhibition, % at 12.3 µM; actives 1.1% (n = 360,000); HeLa-JRFL Env/CEM21 cell fusion, luciferase;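 active means mean replicate inhibition score of at least 50 and every replicate individually at or above 50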;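 further: 0% = plate neutral controls and 100% = maraviroc near 300 nM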
An asterisk follows results filed as active; x = no result shown; [ ] = another dose, or the depositor's remark.

SMILES | N-glyco inh | PAX8 inh HTS | Arr AP2 block | Rtt109 Vps75 | PfHsp90 set2 | HIV Env fusion
C[C@H]1CN([C@@H](C)CO)C(=O)c2cc(NC(=O)Nc3ccc(F)cc3)ccc2O[C@H]1CN(C)C(=O)Nc1ccc2c(c1)OCO2 | x | x | x | x | x | -15[16.7 µM]
O=C(C[C@@H]1C=C[C@H](NC(=O)c2cccnc2)[C@H](CO)O1)NCc1ccc(Cl)c(Cl)c1 | x | 8 | x | x | x | -10[16.7 µM]
NC(=O)[C@H]1CC2(CC(c3cccc(NC(=O)CC(c4ccccc4)c4ccccc4)c3)=NO2)CN1C(=O)C(c1ccccc1)c1ccccc1 (some centres undefined) | -1 | 69* | 1 | -7 | -16 | -35
C[C@@H]1CN([C@@H](C)CO)C(=O)c2cccc(NC(=O)c3ccc(-c4nccs4)cc3)c2O[C@H]1CN(C)Cc1ccncc1 | x | 11 | x | x | x | x
CC(C)NC(=O)N(C)C[C@@H]1Oc2ccc(NC(=O)Cc3cn(C)c4ccccc34)cc2CC(=O)N([C@@H](C)CO)C[C@H]1C | x | 8 | x | x | x | -6[16.7 µM]
O=C(C[C@@H]1C[C@H]2c3cc(NC(=O)Nc4ccccc4F)ccc3O[C@H]2[C@H](CO)O1)NCc1ccc(Oc2ccccc2)cc1 | x | 75* | x | x | x | -18[16.7 µM]
COc1ccc(NC(=O)Nc2cccc3c2O[C@@H](CN(C)S(C)(=O)=O)[C@H](C)CN([C@H](C)CO)C3=O)cc1 | x | x | x | x | x | 5[16.7 µM]
C[C@H](CO)N1C[C@H](C)[C@H](CN(C)S(=O)(=O)c2ccc(F)cc2)Oc2ncc(C#CC3CCCCC3)cc2C1=O | x | x | x | x | x | 23[16.7 µM]
Cc1nn(C)c(C)c1/C=C/C(=O)c1ccc(Cl)cc1Cl | -3 | 30 | 36 | -2 | 0 | 56*
C[C@@H]1CCCCO[C@H](CN(C)Cc2ccc(Cl)c(Cl)c2)[C@@H](C)CN([C@@H](C)CO)C(=O)c2cc(NS(=O)(=O)c3ccc(F)cc3)ccc2O1 | x | 39 | x | x | x | x
C[C@H](CO)N1C[C@H](C)[C@H](CN(C)Cc2ccc(C(F)(F)F)cc2)Oc2ccc(NC(=O)Nc3ccccc3)cc2CC1=O | x | x | x | x | x | -3[16.7 µM]
CC(=O)N(C)C[C@@H]1Oc2ncc(C#C[C@H](C)O)cc2C(=O)N([C@@H](C)CO)C[C@@H]1C | x | x | x | x | x | -31[16.7 µM]
O=S(=O)(CCSc1nc2ccccc2s1)c1nc2ccccc2s1 | -9 | 104* | 0 | -3 | -25 | 29
Cc1cc(-c2csc(NC(=O)c3ccc(C#N)cc3)n2)c(C)n1Cc1ccco1 | -2 | 121* | 26 | 0 | 0 | x
COc1ccccc1CNc1nc(NCCOc2ccccc2Cl)c2sccc2n1 | -6 | 15 | x | x | x | 72*
Cc1noc(C)c1CSc1nc2[nH]ncc2c(=O)n1-c1ccccc1 | 42* | x | 29 | 5 | -4 | x
Cc1cccc(COC[C@H](Cc2ccccc2)N2CCN(C(=O)c3ccc(Cl)c(Cl)c3)CCC2=O)c1 | x | 5 | x | x | x | 83*
COc1ccc(C(=O)Nc2ccc(N3CCCC3)cc2)cc1OC | 0 | -16 | 10 | -1 | -7 | -54
Cc1cc(Sc2nnc(N)s2)c2ccccc2n1 | 12 | 90* | 41 | 4 | -20 | 53
CN1C(=O)c2cc(NC(=O)C3CC3)ccc2OC[C@@H]2O[C@@H](CC(=O)NCCc3ccncc3)CC[C@H]21 | x | -7 | x | x | x | -23[16.7 µM]
Cc1ccc(-c2nc(CSCC(=O)NCc3cccnc3)c(C)o2)cc1 | 0 | x | -3 | -16 | 7 | 58*
O=C(C=C=Nc1ccccc1)C(=O)N=C=Cc1ccccc1 | 20 | 80* | 6 | 3 | -41 | -13
COc1ccc(-c2ccccc2[C@H]2[C@@H](C#N)N(C(=O)C3CCCC3)[C@@H]2CO)cc1 | x | -3 | x | x | x | 20[16.7 µM]
CCSc1nnc(NC(=O)C2Cc3ccccc3CN2S(=O)(=O)CC)s1 (centres undefined) | 1 | -26 | -10 | 15 | -3 | -12
O=C(Cc1ccccn1)N1CC(=O)N2[C@H](C1)[C@@H](c1ccc(C#CC3CC3)cc1)[C@@H]2CO | x | -20 | x | x | x | x
FC(F)(Cl)c1nnc2ccc(Cl)nn12 | 4 | 74* | 9 | -14 | -13 | 9
